Experimental data published in ChEMBL document CHEMBL1130289, “Polyanion inhibitors of human immunodeficiency virus and other viruses. 5. Telomerized anionic surfactants derived from amino acids” (J Med Chem, 1997).

How the values were obtained:
[1] = test system: Human immunodeficiency virus 1; experiment: Inhibitory concentration required to inhibit HIV-induced cytopathicity in CEM-4 cells by 50% based in the MTT assay; Not active; type: functional, organism-based
E6SM = experiment: Minimum cytotoxic concentration required to cause a microscopically detectable alteration of normal cell morphology in E6SM cells; type: functional, Homo sapiens
Procedure, shortened: (§1)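 Uninfected E6SM, HeLa or Vero cells were exposed to compound and examined by microscopy. MCC is the lowest concentration causing a detectable alteration of normal cell morphology.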

Vaccinia virus = experiment: Concentration required to inhibit Vaccinia induced cytopathicity in E6SM cells by 50%; type: functional, organism-based; settings: Orthopoxvirus vaccinia
[2] = test system: Vesicular stomatitis virus; experiment: Concentration required to inhibit vesicular stomatitis induced cytopathicity in E6SM cells by 50%; type: functional, organism-based
HEL = experiment: Minimum cytotoxic concentration required to cause a microscopically detectable alteration of normal cell morphology in HEL cells; type: functional, Homo sapiens
Human betaherpesvirus 5 [3] = experiment: Concentration required to inhibit HCMV(AD169) induced cytopathicity in HEL cells by 50%; type: functional, organism-based; settings: Human betaherpesvirus 5, HEL
Procedure, shortened: (§2)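 Virus was added to the cell monolayers in the presence of compound. Incubation continued until the viral cytopathic effect was scored. IC50 is the concentration that reduced virus-induced cytopathicity by 50%.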

Human betaherpesvirus 5 [4] = experiment: Concentration required to inhibit HCMV(Davis) induced cytopathicity in HEL cells by 50%; type: functional, organism-based; settings: Human betaherpesvirus 5, HEL; procedure, shortened: as §2
HeLa = experiment: Minimum cytotoxic concentration required to cause a microscopically detectable alteration of normal cell morphology in HeLa cells; type: functional, Homo sapiens; procedure, shortened: as §1
Coxsackievirus = experiment: Concentration required to inhibit Coxsackie induced cytopathicity in HeLa cells by 50%; type: functional, organism-based; procedure, shortened: as §2
Poliovirus 1 = experiment: Concentration required to inhibit Polio-1 induced cytopathicity in HeLa cells by 50%; type: functional, organism-based; settings: Enterovirus C
[5] = test system: Human immunodeficiency virus 1; experiment: Concentration required to inhibit by 50% syncytium formation between MOLT-4 cells and HIV-1(IIIB); type: functional, organism-based; settings: Human immunodeficiency virus 1, MOLT-4
Procedure, shortened: (§3)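 Uninfected MOLT-4 cells were co-cultured with HUT-78 cells chronically infected with HIV-1 (IIIB) or HIV-2 (ROD), in the presence of compound. The end point was syncytium formation, and IC50 is the concentration giving 50% inhibition. Values are means of two separate experiments.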

MT4 = experiment: Concentration required to reduce the viability of mock-infected MT-4 cells by 50%; type: functional; settings: Homo sapiens
Procedure, shortened: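 Mock-infected MT-4 cells were exposed to compound. CC50 is the concentration that reduced cell viability by 50%. Values are means of two separate experiments.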

[6] = test system: Human immunodeficiency virus 1; experiment: Concentration required to inhibit HIV-1 induced cytopathicity in MT-4 cells by 50%; type: functional, organism-based; settings: Human immunodeficiency virus 1, MT4
Procedure, shortened: (§4)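 MT-4 cells were infected with HIV-1 (strain HTLV-IIIB/LAI) or HIV-2 (strain LAV-2 ROD) and exposed to compound. IC50 is the concentration that inhibited HIV-induced cytopathicity by 50%. Values are means of two separate experiments.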

[7] = test system: Human immunodeficiency virus 2; experiment: Concentration required to inhibit HIV-2 induced cytopathicity in MT-4 cells by 50%; type: functional, organism-based; settings: Human immunodeficiency virus 2, MT4; procedure, shortened: as §4
[8] = test system: Human immunodeficiency virus 2; experiment: Concentration required to inhibit by 50% syncytium formation between MOLT-4 cells and HIV-2 (ROD) infected HUT-78 cells; type: functional, organism-based; settings: Human immunodeficiency virus 2, MOLT-4; procedure, shortened: as §3
Vero = experiment: Minimum cytotoxic concentration required to cause a microscopically detectable alteration of normal cell morphology in Vero cells; type: functional, Chlorocebus sabaeus; procedure, shortened: as §1
Junin virus = experiment: Concentration required to inhibit Junin induced cytopathicity in Vero cells by 50%; type: functional, organism-based; settings: Mammarenavirus juninense
Sindbis virus = experiment: Concentration required to inhibit Sindbis induced cytopathicity in Vero cells by 50%; type: functional, organism-based; procedure, shortened: as §2
Tacaribe virus = experiment: Concentration required to inhibit Tacaribe induced cytopathicity in Vero cells by 50%; type: functional, cell-based; settings: Mammarenavirus tacaribeense
Human respirovirus 3 = experiment: Concentration required to inhibit parainfluenza-3 induced cytopathicity in Vero cells by 50%; type: functional, organism-based; settings: Human respirovirus 3, Vero; procedure, shortened: as §2
[9] = test system: Mammalian orthoreovirus 1; experiment: Concentration required to inhibit reovirus-1 induced cytopathicity in Vero cells by 50%; type: functional, organism-based; settings: Mammalian orthoreovirus 1, Vero; procedure, shortened: as §2
Semliki Forest virus = experiment: Concentration required to inhibit forest induced cytopathicity in Vero cells by 50%; type: functional, organism-based; procedure, shortened: as §2
CEM-4 = experiment: Cytotoxic concentration required to reduce the viability of uninfected cells by 50% after 5 days of incubation in the presence on CEM-4 cells.; type: functional; settings: Homo sapiens, CEM-4, 120 h
Procedure, shortened: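 Uninfected CEM-4 cells were incubated with compound for 5 days. CC50 is the concentration that reduced viability by 50%. Values average at least two separate experiments.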

Human alphaherpesvirus 2 = experiment: Concentration required to inhibit HSV-2(G) induced cytopathicity in E6SM cells by 50%; settings: Human alphaherpesvirus 2, E6SM
Human alphaherpesvirus 1 [10] = experiment: Concentration required to inhibit HSV-1(KOS) induced cytopathicity in E6SM cells by 50%; settings: Human alphaherpesvirus 1, E6SM
Human alphaherpesvirus 1 [11] = experiment: Concentration required to inhibit HSV-1 TK-(B2006) induced cytopathicity in E6SM cells by 50%; settings: Human alphaherpesvirus 1, E6SM
[12] = test system: Human immunodeficiency virus 1; experiment: Inhibitory concentration required to inhibit HIV-induced cytopathicity in CEM-4 cells by 50% based in the MTT assay; type: functional, organism-based; settings: Human immunodeficiency virus 1, CEM-4

| Compound | MMC (E6SM) [µg/mL] | IC50 (Vaccinia virus) [µg/mL] | IC50 [2] [µg/mL] | MMC (HEL) [µg/mL] | IC50 (Human betaherpesvirus 5 [3]) [µg/mL] | IC50 (Human betaherpesvirus 5 [4]) [µg/mL] | MMC (HeLa) [µg/mL] | IC50 (Coxsackievirus) [µg/mL] | IC50 (Poliovirus 1) [µg/mL] | IC50 [5] [µg/mL] | CC50 (MT4) [µg/mL] | IC50 [6] [µg/mL] | IC50 [7] [µg/mL] | IC50 [8] [µg/mL] | MMC (Vero) [µg/mL] | IC50 (Junin virus) [µg/mL] | IC50 (Sindbis virus) [µg/mL] | IC50 (Tacaribe virus) [µg/mL] | IC50 (Human respirovirus 3) [µg/mL] | IC50 [9] [µg/mL] | also measured |
| --- | --- | --- | --- | --- | --- | --- | --- | --- | --- | --- | --- | --- | --- | --- | --- | --- | --- | --- | --- | --- | --- |
| CCCCCCCCCCCCSCCCCCCCCCCCCC(=O)NCCCCCCCCCCC(=O)NCCC(=O)[O-].[Na+] | >200 | > 200 | > 200 | >50 | 25 | 20 | >200 | > 200 | > 200 | 10 | > 250 | 3 | 12 | 10 | >200 | 43 | > 200 | 50 | > 200 | > 200 | IC50 [1]: Not Active; IC50 (Semliki Forest virus): > 200 µg/mL; CC50 (CEM-4): 42 µg/mL; IC50 (Human alphaherpesvirus 2): 20 µg/mL; IC50 (Human alphaherpesvirus 1 [10]): 20 µg/mL; IC50 (Human alphaherpesvirus 1 [11]): 20 µg/mL |
| CCCCCCCCCCCCSCCCCCCCCCCC(=O)N(C)CCCCCCCCCCC(=O)[O-].[Na+] | >400 | > 200 | > 200 | >50 | > 50 | > 50 | >200 | > 200 | > 200 | 150 | 128 | 28 | 70 | 150 | >200 | > 50 | > 200 | > 50 | > 200 | > 200 | IC50 [1]: Not Active; IC50 (Semliki Forest virus): > 200 µg/mL; CC50 (CEM-4): > 200 µg/mL; IC50 (Human alphaherpesvirus 2): 70 µg/mL; IC50 (Human alphaherpesvirus 1 [10]): > 200 µg/mL; IC50 (Human alphaherpesvirus 1 [11]): > 200 µg/mL |
| CCCCCCCCCCCCSCCCCCCCCCCCCC(=O)NCCCCCCCCCCC(=O)[O-].[Na+] | >200 | > 200 | > 200 | >50 | > 50 | 35 | >200 | > 200 | > 200 | 50 | 136 | 20 | 47 | 150 | >200 | > 50 | > 200 | > 50 | > 200 | > 200 | IC50 [1]: Not Active; IC50 (Semliki Forest virus): > 200 µg/mL; CC50 (CEM-4): 37 µg/mL; IC50 (Human alphaherpesvirus 2): > 200 µg/mL; IC50 (Human alphaherpesvirus 1 [10]): > 200 µg/mL; IC50 (Human alphaherpesvirus 1 [11]): > 200 µg/mL |
| CCCCCCCCCCCCSCCCCCCCCCCCCCCCCCCCCCCCCCCCCCCCCCCCCCCCCCCCCCCCCCCC(=O)N(CC)CCCCCCCCCCC(=O)NC(CCC(=O)[O-])C(=O)O.[Na+] (stereo not given) | 100 | > 40 | > 40 | >50 | 10 | 5 | >200 | > 200 | > 200 | 6 | > 250 | 0.1 | 7 | 30 | >40 | > 50 | > 10 | > 50 | > 10 | > 10 | IC50 [12]: 1 µg/mL; IC50 (Semliki Forest virus): > 10 µg/mL; CC50 (CEM-4): > 300 µg/mL; IC50 (Human alphaherpesvirus 2): > 40 µg/mL; IC50 (Human alphaherpesvirus 1 [10]): 20 µg/mL; IC50 (Human alphaherpesvirus 1 [11]): 40 µg/mL |
| CCCCCCCCCCCCSCCCCCCCCCCCCCCCCCCCCCCCCCCCCCCCCC(=O)N(CC)CCCCCCCCCCC(=O)[O-].[Na+] | 100 | > 40 | > 40 | >50 | 9 | 9 | >200 | > 200 | > 200 | 30 | 30 | > 16 | > 29 | 50 | >200 | 20 | > 200 | > 20 | > 200 | > 200 | IC50 [12]: > 11 µg/mL; IC50 (Semliki Forest virus): > 200 µg/mL; CC50 (CEM-4): 27 µg/mL; IC50 (Human alphaherpesvirus 2): 20 µg/mL; IC50 (Human alphaherpesvirus 1 [10]): > 40 µg/mL; IC50 (Human alphaherpesvirus 1 [11]): > 200 µg/mL |
